Measurements collected from several papers.
Lines come from different studies, so protocols differ.

SMILES	assay	test system	conditions	quantity	value
Oc1c(Br)cc(Cl)c2cccnc12		Sprague-Dawley rat, plasma	subcutaneous, 10 mg/kg	Vd/F	15.1 L/kg
c1ccc(-c2nc(N3CCc4cccnc4C3)c3ccccc3n2)nc1	metabolic stability	mouse, liver microsomes		microsomal CLint	520 µL/min/mg
CNCc1cc(-c2ccccc2F)n(S(=O)(=O)c2cccnc2)c1		Sprague-Dawley rat, plasma	oral, 10 mg/kg	Vd/F	32.2 L/kg
O=C(O)C1CCN(c2nc(-c3ccccn3)nc3ccccc23)C1 (stereo not shown)	metabolic stability	mouse, liver microsomes		microsomal CLint	< 1 µL/min/mg
O=C(CCCCCCC(=O)Nc1ccccc1)NO		cat, serum	oral, 250 mg/m², single dose	Cmax	39 ng/mL
Cc1cc(Cl)c(Cl)cc1NC(=O)c1ccc(N2CCNCC2)nc1	metabolic stability	CD-1 mouse, liver microsomes	1 µM, 1 h, pH 7.4	scaled CLint	47 mL/min/kg
c1ccc(-c2nc(NCc3nc4ccccc4o3)c3ccccc3n2)nc1	metabolic stability	mouse, liver microsomes		microsomal CLint	119 µL/min/mg
C#Cc1cccc(Nc2ncnc3cc(OCCOC)c(OCCOC)cc23)c1		male Sprague-Dawley rat, plasma	oral, 12 mg/kg, single dose	Vd/F	4.3 L/kg
Cc1ccc(-c2nc3ccccc3o2)cc1NC(=O)c1cc([N+](=O)[O-])c(N2CCNCC2)cc1Cl	metabolic stability	CD-1 mouse, liver microsomes	1 µM, 1 h, pH 7.4	scaled CLint	12 mL/min/kg
CC(=O)Nc1nnc(N2CCN([C@@H](C)c3ccc4c(c3)OCO4)CC2)s1		monkey, plasma	1 µM	fraction unbound	0.068
